Measurements from ChEMBL document CHEMBL3865800, “Design, synthesis and biological evaluation of 4-anilinoquinazoline derivatives as new c-myc G-quadruplex ligands” (Eur J Med Chem, 2016).
pIC50, pKd: −log10 of the molar value. The source made the active and inactive calls. No cut-off for these calls is given here.

Assays:
[1] = Binding affinity to F10T duplex DNA (unknown origin) assessed as change in melting temperature by FRET assay
In short: (§1)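 Fluorescence melting on real-time PCR instrument; 0.4 μM labelled oligonucleotide (FPu22T or duplex-forming F10T), ligand 2.0 μM, in 10 mM Tris-HCl pH 7.4 with 10 or 60 mM KCl; ex 470/em 530 nm at 1 °C steps over 37–99 °C, 30 s equilibration each; ΔTm = Tm(DNA+ligand) − Tm(DNA).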

[2] = Cytotoxicity against human Raji cells assessed as reduction in cell viability after 48 hrs by MTT assay; format: functional, cell-based
[3] = Selectivity ratio of Kd for double stranded DNA (unknown origin) to Kd for biotinylated 5'-Pu22-3'-labelled c-myc G-quadruplex DNA
[4] = Cytotoxicity against mouse primary mesangial cells assessed as reduction in cell viability after 48 hrs by MTT assay; format: toxicity
[5] = Cytotoxicity against human A549 cells assessed as reduction in cell viability after 48 hrs by MTT assay; format: functional, cell-based; details: A549, 48 h
[6] = Cytotoxicity against human HeLa cells assessed as reduction in cell viability after 48 hrs by MTT assay; format: functional, cell-based
[7] = Binding affinity to 5'-FPu22T-3'-labelled c-myc G-quadruplex DNA (unknown origin) assessed as change in melting temperature by FRET assay; in short: as §1
[8] = Cytotoxicity against human CA46 cells assessed as reduction in cell viability after 48 hrs by MTT assay; format: functional, cell-based; details: CA46, 48 h
[9] = Binding affinity to biotinylated 5'-Pu22-3'-labelled c-myc G-quadruplex DNA (unknown origin) after 240 secs by SPR assay
In short: (§2)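 SPR: biotinylated Pu22 and biotinylated duplex folded in 50 mM Tris-HCl pH 7.4, 150 mM KCl, 0.005% Tween20, captured (~1000 RU) on separate flow cells with a blank reference; ligand 0.0625–10 μM in running buffer, 240 s association then 240 s dissociation at 25 °C; equilibrium KD derived.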

[10] = Binding affinity to biotinylated double stranded DNA (unknown origin) after 240 secs by SPR assay; in short: as §2
[11] = Binding affinity to 5'-FPu22T-3'-labelled c-myc G-quadruplex DNA (unknown origin) assessed as change in melting temperature at 2 uM in presence ds26 DNA of by FRET assay
In short: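 FRET melting of 0.4 μM labelled FPu22T with ligand 2.0 μM, alone or with 10-fold (4 μM), 50-fold (20 μM) or 100-fold (40 μM) excess unlabelled duplex ds26 as competitor; Tris-HCl 10 mM pH 7.4 with 10 or 60 mM KCl; ex 470/em 530 nm read every 1 °C from 37–99 °C, 30 s hold; ΔTm = Tm(DNA+ligand) − Tm(DNA).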

SMILES	ΔTm [1] [°C]	pIC50 [2]	Selectivity ratio [3]	IC50 at 48 h [4] [µM]	pIC50 [5]	pIC50 [6]	ΔTm [7] [°C]	pIC50 [8]	pKd [9]	pKd [10]	Activity [11]
CCN(CC)CC(=O)Nc1ccc(Nc2nc(N(CC)CC)nc3ccccc23)cc1	0.4	4.87	> 3	10.2	4.68	4.68	10	5.38	5.48	< 5.00	–
Oc1ccccc1-c1nc(Nc2ccc(OCCN3CCCCC3)cc2)c2ccccc2n1	0.2	–	–	–	–	–	1.4	–	< 5.00	–	–
CCN(CC)CCC(=O)Nc1ccc(Nc2nc(-c3ccccc3)nc3ccccc23)cc1	0.2	5.07	–	6.2	4.75	5.08	4.6	5.44	< 5.00	–	–
Oc1ccccc1-c1nc(Nc2ccc(OCCN3CCCC3)cc2)c2ccccc2n1	0.2	–	–	–	–	–	1.6	–	–	–	–
CCN(CC)CC(=O)Nc1ccc(Nc2nc(Cl)nc3ccccc23)cc1	0.1	< 4.30	–	> 50	< 4.30	< 4.30	0.1	4.48	–	–	–
O=C(CN1CCOCC1)Nc1ccc(Nc2nc(-c3ccccc3NC(=O)CN3CCOCC3)nc3ccccc23)cc1	0.2	4.92	–	> 50	< 4.30	< 4.30	0.2	5.67	5.09	–	–
CN1CCN(CCOc2ccc(Nc3nc(-c4ccccc4O)nc4ccccc34)cc2)CC1	0.1	–	–	–	–	–	0.4	–	< 5.00	–	–
CCN(CC)CCCOc1ccc(Nc2nc(N(CC)CC)nc3ccccc23)cc1	0.2	5.24	–	8.1	5.32	5.64	8.2	4.91	5.61	–	–
CCN(CC)CC(=O)Nc1ccc(Nc2nc(-c3ccc(O)cc3)nc3ccccc23)cc1	0.7	4.89	–	12.9	4.57	4.68	7.2	4.88	5.20	–	–
CN(C)CCCNCCC(=O)Nc1ccc(Nc2nc(-c3ccccc3NC(=O)CCNCCCN(C)C)nc3ccccc23)cc1	3.7	< 4.30	10.3	> 50	< 4.30	< 4.30	21.8	< 4.30	6.24	5.23	Active
CCN(CC)CCC(=O)Nc1ccc(Nc2nc(-c3ccccc3N)nc3ccccc23)cc1	0.1	4.84	–	5.7	5.04	5.14	5.3	5.48	5.33	–	–
CCN(CC)CCCC(=O)Nc1ccc(Nc2nc(-c3ccccc3NC(=O)CCCN(CC)CC)nc3ccccc23)cc1	0.9	4.56	> 18.5	> 50	4.61	4.49	13.6	4.68	6.27	< 5.00	Active
CCN(CC)CCC(=O)Nc1ccc(Nc2nc(Cl)nc3ccccc23)cc1	0.1	< 4.30	–	> 50	4.34	< 4.30	1	4.50	5.26	–	–
CCN(CC)CCCCC(=O)Nc1ccc(Nc2nc(-c3ccccc3NC(=O)CCCCN(CC)CC)nc3ccccc23)cc1	0.4	4.90	> 19.2	> 50	< 4.30	4.90	13.1	5.24	6.28	< 5.00	Active
CN1CCN(CC(=O)Nc2ccc(Nc3nc(-c4ccccc4NC(=O)CN4CCN(C)CC4)nc4ccccc34)cc2)CC1	0.1	4.75	–	38.2	4.67	4.54	12.5	4.91	6.21	–	–
CN(C)CCCNCCC(=O)Nc1ccc(C(=O)Nc2cc(Cl)ccc2-c2nc(NCCCN(C)C)c3ccccc3n2)cc1	0.6	–	–	–	–	–	16.6	–	–	–	–
CCN(CC)CCNCCOc1ccc(Nc2nc(-c3ccccc3O)nc3ccccc23)cc1	0.2	–	–	–	–	–	0.4	–	< 5.00	–	–
CCN(CC)CCC(=O)Nc1cc(Cl)ccc1-c1nc(NCCCN(C)C)c2ccccc2n1	3.7	–	18.7	–	–	–	11.4	–	6.31	5.04	–
CCN(CC)CCCNCCC(=O)Nc1ccc(Nc2nc(-c3ccccc3NC(=O)CCNCCCN(CC)CC)nc3ccccc23)cc1	3.6	< 4.30	3.9	> 50	< 4.30	< 4.30	26.6	< 4.30	5.80	5.21	Active
CCN(CC)CCOc1ccc(Nc2nc(-c3ccccc3O)nc3ccccc23)cc1	0.1	–	–	–	–	–	0.4	–	< 5.00	–	–
O=C(CCN1CCOCC1)Nc1ccc(Nc2nc(-c3ccccc3NC(=O)CCN3CCOCC3)nc3ccccc23)cc1	0.3	< 4.30	–	> 50	< 4.30	< 4.30	4.8	< 4.30	5.88	–	–
CCN(CC)CC(=O)Nc1ccc(Nc2nc(-c3ccccc3NC(=O)CN(CC)CC)nc3ccccc23)cc1	0.3	5.19	–	2.7	< 4.30	4.53	8.8	5.50	5.40	–	–
CCN(CC)CCOc1ccc(Nc2nc(N(CC)CC)nc3ccccc23)cc1	0.4	4.69	–	9.8	5.30	4.76	7.1	4.69	5.54	–	–
Oc1ccccc1-c1nc(Nc2ccc(OCCN3CCOCC3)cc2)c2ccccc2n1	0.1	–	–	–	–	–	0.7	–	–	–	–
